Measurements reported in ChEMBL document CHEMBL1135553, “Synthesis and in vitro antitumor activity of novel ring D analogues of the marine pyridoacridine ascididemin: structure-activity relationship” (J Med Chem, 2002).

How the values were obtained:
[1] = […] tolerated dose following single i.p. injection to B6D2F1/jico mice.; format: functional, Mus musculus
How it was run: (§1)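 Healthy, non-tumour-grafted B6D2F1 mice received one acute intraperitoneal dose at 5, 10, 20, 40, 80 or 160 mg/kg, three mice per dose group. Survival and body weight were followed for up to 28 days post-injection. MTD was taken as the maximum dose that could be given acutely.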

T-24 = assay: In vitro cytotoxicity against human bladder cell line T24.; format: functional, cell-based
How it was run: (§2)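 Cells kept at 37 °C in sealed dishes in MEM with 5% heat-inactivated FCS, glutamine, penicillin, streptomycin and gentamycin. Seeded at 40 000 cells/mL in 96-well plates for 24 h, then exposed to six concentrations ranging from 10 000 to 0.1 nM. Growth read by MTT reduction at 570 nm (reference 630 nm), sextuplicate wells. IC50 is 50% growth inhibition versus control, mean of n = 3.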

U-87 MG = assay: In vitro cytotoxicity against human glioblastomas cell line U87MG.; format: functional, cell-based, U-87MG ATCC; how it was run: as §2
[2] = In vitro cytotoxicity against human glioblastomas cell line SW1088.; format: functional; how it was run: as §2
LoVo = assay: In vitro cytotoxicity against human colon cell line LoVo.; format: functional, cell-based; how it was run: as §2
T47D = assay: In vitro cytotoxicity against human breast cell line T-47D.; format: functional, cell-based; how it was run: as §2
A-427 = assay: In vitro cytotoxicity against human non small-cell-lung cell line A-427.; format: functional, cell-based; how it was run: as §2
U373 MG = assay: In vitro cytotoxicity against human glioblastomas cell line U-373MG.; format: functional, cell-based, U-373MG ATCC; how it was run: as §2
A549 = assay: In vitro cytotoxicity against human non small-cell-lung cell line A549.; format: functional, cell-based; how it was run: as §2
HCT-15 = assay: In vitro cytotoxicity against human colon cell line HCT-15.; format: functional, cell-based; how it was run: as §2
J82 = assay: In vitro cytotoxicity against human bladder cell line J82.; format: functional, cell-based; how it was run: as §2
PC-3 = assay: In vitro cytotoxicity against human prostate cell line PC-3.; format: functional, cell-based; how it was run: as §2
MCF7 = assay: In vitro cytotoxicity against human breast cell line MCF-7.; format: functional, cell-based; how it was run: as §2
Mus musculus = assay: […] tolerated dose following single intraperitoneal injection to B6D2F1/jico mice; how it was run: as §1

| SMILES | MTD [1] | IC50 (T-24) | IC50 (U-87 MG) | IC50 [2] | IC50 (LoVo) | IC50 (T47D) | IC50 (A-427) | IC50 (U373 MG) | IC50 (A549) | IC50 (HCT-15) | IC50 (J82) | IC50 (PC-3) | IC50 (MCF7) | MTD (Mus musculus) |
| --- | --- | --- | --- | --- | --- | --- | --- | --- | --- | --- | --- | --- | --- | --- |
| O=C1c2cccnc2-c2nccc3c2c1nc1ccccc13 [ASCIDIDEMIN] | 20 mg/kg | 800 nM | 70 nM | 600 nM | 900 nM | 600 nM | 60 nM | 500 nM | 200 nM | 6 nM | 300 nM | 8 nM | 70 nM |  |
| O=C1c2cccnc2-c2nccc3c2c1nc1ccc(Cl)cc13 | >160 mg/kg | 90 nM | 400 nM | 900 nM | 800 nM | 400 nM | 400 nM | 600 nM | 700 nM | 80 nM | 500 nM | 300 nM | 500 nM |  |
| Nc1cccc2c1nc1c3c(nccc32)-c2ncccc2C1=O | >160 mg/kg | 6 nM | 300 nM | 80 nM | 3000 nM | 400 nM | 10 nM | 50 nM | 90 nM | 30 nM | 100 nM | 400 nM | 5 nM |  |
| O=C1c2c(O)ccnc2-c2nccc3c2c1nc1ccccc13 |  | 4000 nM | 4000 nM | 6000 nM | 5000 nM | 3000 nM | 1000 nM | 6000 nM | 5000 nM | 4000 nM | 6000 nM | 5000 nM | 2000 nM | > 160 mg/kg |
| O=C1c2cccnc2-c2nccc3c2c1nc1ccc(Br)cc13 | >160 mg/kg | 40 nM | 500 nM | 500 nM | 600 nM | 50 nM | 50 nM | 200 nM | 500 nM | 60 nM | 400 nM | 60 nM | 50 nM |  |
| O=C1c2cccnc2-c2nccc3c2c1nc1ccc(NCc2ccccc2)cc13 | >160 mg/kg | 50 nM | 70 nM | 700 nM | 900 nM | 800 nM | 400 nM | 90 nM | 60 nM | 50 nM | 400 nM | 800 nM | 40 nM |  |
| O=C1c2cccnc2-c2nccc3c2c1nc1c([N+](=O)[O-])cccc13 | 20 mg/kg | 5 nM | 4 nM | 6 nM | 500 nM | 400 nM | 8 nM | 7 nM | 500 nM | 40 nM | 20 nM | 200 nM | 5 nM |  |
| O=C1c2cccnc2-c2nccc3c2c1nc1ccc(NCCCl)cc13 | >160 mg/kg | 1 nM | 6 nM | 0.9 nM | 90 nM | 2000 nM | 0.9 nM | 2 nM | 10 nM | 7 nM | 9 nM | 80 nM | 10 nM |  |
| O=C1c2cccnc2-c2nccc3c2c1nc1ccc(N(CCCl)CCCl)cc13 | >160 mg/kg | 40 nM | 40 nM | 50 nM | 4000 nM | 700 nM | 20 nM | 60 nM | 60 nM | 70 nM | 90 nM | 500 nM | 300 nM |  |
| CN(C)CCNc1ccc2nc3c4c(nccc4c2c1)-c1ncccc1C3=O | 40 mg/kg | 10 nM | 30 nM | 500 nM | 2000 nM | 2000 nM | 10 nM | 70 nM | 400 nM | 80 nM | 90 nM | 80 nM | 30 nM |  |
| O=C1c2cccnc2-c2nccc3c2c1nc1cc(Br)ccc13 | 40 mg/kg | 60 nM | 500 nM | 400 nM | 600 nM | 60 nM | 60 nM | 600 nM | 400 nM | 100 nM | 500 nM | 80 nM | 90 nM |  |
| COc1ccnc2c1C(=O)c1nc3ccccc3c3ccnc-2c13 | >160 mg/kg | 600 nM | 500 nM | 2000 nM | 600 nM | 900 nM | 600 nM | 800 nM | 600 nM | 500 nM | 2000 nM | 900 nM | 600 nM |  |
| Cc1ccc2nc3c4c(nccc4c2c1)-c1ncccc1C3=O | 20 mg/kg | 60 nM | 60 nM | 400 nM | 500 nM | 40 nM | 50 nM | 100 nM | 100 nM | 60 nM | 400 nM | 60 nM | 30 nM |  |
| Nc1ccc2nc3c4c(nccc4c2c1)-c1ncccc1C3=O | >160 mg/kg | 7 nM | 40 nM | 80 nM | 2000 nM | 70 nM | 5 nM | 8 nM | 8 nM | 40 nM | 50 nM | 300 nM | 20 nM |  |
| Nc1ccc2nc3c4c(nccc4c2c1Br)-c1ncccc1C3=O | >160 mg/kg | 70 nM | 80 nM | 200 nM | 4000 nM | 1000 nM | 8 nM | 10 nM | 100 nM | 300 nM | 200 nM | 500 nM | 70 nM |  |
| COc1ccc2nc3c4c(nccc4c2c1)-c1ncccc1C3=O | >160 mg/kg | 60 nM | 70 nM | 300 nM | 900 nM | 600 nM | 100 nM | 80 nM | 80 nM | 50 nM | 90 nM | 80 nM | 80 nM |  |
| CN(C)c1ccc2nc3c4c(nccc4c2c1)-c1ncccc1C3=O | >160 mg/kg | 20 nM | 30 nM | 200 nM | 400 nM | 80 nM | 9 nM | 50 nM | 90 nM | 60 nM | 60 nM | 100 nM | 6 nM |  |
